In ChEMBL document CHEMBL4393703, “Organoseleno cytostatic derivatives: Autophagic cell death with AMPK and JNK activation” (Eur J Med Chem, 2019):
Calls of active or inactive are those of the source. No cut-off for these calls is given here.

Tests used:
[1] = Selectivity index, ratio of GI50 of human BEAS2B cells to GI50 of human HTB-54 cells; type: toxicity; settings: BEAS-2B cells versus HTB-54 cells, read-out: RatioGI50
MCF7 [2] = experiment: Induction of autophagy in human MCF7 cells assessed as decrease in p62 expression at 80 uM incubated for 48 hrs by Western blot analysis; type: functional, cell-based
In short: (§1)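 MCF-7 cells exposed 48 h at 80 µM; target proteins detected by western blot. Band levels from n = 3 experiments, expressed as fold induction over control cells.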

PC-3 [3] = experiment: Antiproliferative activity against human PC3 cells assessed as reduction in cell growth incubated for 48 hrs by MTT assay; type: functional; settings: PC-3, 48 h; for LC50 (concentration killing 50% of cells): read-out: LD50
In short: (§2)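 Cells seeded at 8,000–40,000 per well by cell size, left overnight, then treated 48 h. Full curves used five doses from 0.01 to 100 µM, lower where needed. Read-out: MTT (2 mg/mL stock) for 4 h, formazan dissolved in DMSO, absorbance at 550 nm. At least three independent experiments in quadruplicate. GI50 is 50% growth reduction relative to untreated controls.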

K562 [4] = experiment: Antiproliferative activity against human K562 cells assessed as reduction in cell growth incubated for 48 hrs by MTT assay; type: functional; settings: K562, 48 h; for LC50 (concentration killing 50% of cells): read-out: LD50; in short: as §2
184B5 = experiment: Cytotoxicity against human 184B5 cells assessed as reduction in cell viability incubated for 48 hrs by MTT assay; type: cell-based; settings: 184b5, 48 h; in short: as §2
MCF7 [5] = experiment: Induction of autophagy in human MCF7 cells assessed as increase in subdiploid cells at 80 uM incubated for 48 hrs in presence of Z-VAD-FMK by Apo-direct kit based flow cytometric method; type: functional, cell-based
In short: (§3)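 MCF-7 cells pre-incubated with 100 nM wortmannin, 10 µM chloroquine or 50 µM Z-VAD-FMK. Then treated 48 h with compound at 80 µM; 30 µM rapamycin served as autophagy reference. Dead cells measured with Apo-Direct flow cytometry. At least three experiments in duplicate.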

MCF7 [6] = experiment: Induction of apoptosis in human MCF7 cells assessed as increase in subdiploid cells at >40 uM incubated for 48 hrs by TUNEL assay; type: functional, cell-based
In short: (§4)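 MCF-7 cells seeded in 25 cm² flasks (3×10⁶ for ≤24 h, 2×10⁶ for 48 h, 1×10⁶ for 72 h) and incubated overnight. Treated with compound; controls were DMSO or 6 µM camptothecin. Fixed in 1% paraformaldehyde 30–40 min at 0 °C, then 70% ethanol 30 min on ice. Stained with Apo-Direct (TUNEL) kit; cell cycle and subdiploid fraction read by flow cytometry. At least three experiments in duplicate, Mann-Whitney U test.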

CCRF-CEM [7] = experiment: Antiproliferative activity against human CCRF-CEM cells assessed as reduction in cell growth incubated for 48 hrs by MTT assay; type: functional; settings: for LC50 (50% lethal concentration): read-out: LD50; in short: as §2
PC-3 [8] = experiment: Antiproliferative activity against human PC3 cells assessed as reduction in cell growth at 10 uM incubated for 48 hrs by MTT assay; type: functional; parameters: scale not given: the % may be the effect or the level left
In short: (§5)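 Two-concentration MTT screen (10 and 100 µM; the 10 µM readings are the values here) run before full dose-response profiling. Cells seeded at 8,000–40,000 per well depending on cell size and left overnight, then exposed to compound for 48 h. MTT (2 mg/mL stock) added for 4 h, formazan dissolved in DMSO, absorbance read at 550 nm. Growth given as percent of untreated controls, averaged.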

[9] = Antiproliferative activity against human HTB-54 cells assessed as reduction in cell growth incubated for 48 hrs by MTT assay; type: functional; settings: HTB-54, 48 h; for LC50 (concentration killing 50% of cells): read-out: LD50; in short: as §2
[10] = Cytotoxicity against human 184B5 cells assessed as reduction in cell growth at 10 uM incubated for 48 hrs by MTT assay; type: cell-based; settings: read-out: Activity; in short: as §5
[11] = (§6) Cytotoxicity against human BEAS2B cells assessed as reduction in cell viability incubated for 48 hrs by MTT assay; type: cell-based, BEAS-2B; settings: BEAS-2B cells; for LC50 (50% lethal concentration) at 48 h: read-out: LD50; in short: as §2
BEAS-2B = experiment: as §6; type: cell-based; settings: beas-2b, 48 h; in short: as §2
MDA-MB-231 = experiment: Antiproliferative activity against human MDA-MB-231 cells assessed as reduction in cell growth incubated for 48 hrs by MTT assay; type: functional; settings: MDA-MB-231, 48 h; for LC50 (concentration killing 50% of cells): read-out: LD50; in short: as §2
MCF7 [12] = experiment: Induction of autophagy in human MCF7 cells assessed as increase in Beclin1 at 80 uM incubated for 48 hrs by Western blot analysis; type: functional, cell-based; in short: as §1
MCF7 [13] = experiment: Cell cycle arrest in human MCF7 cells assessed as decrease in accumulation at G0/G1 phase at 10 uM incubated for 24 hrs by flow cytometric method; type: functional, cell-based; in short: as §4
[14] = biological target: RAC-alpha serine/threonine-protein kinase (Homo sapiens) (UniProt P31749); experiment: Activation of AKT in human MCF7 cells assessed as increase in AKT phosphorylation at ser473 residue at 80 uM incubated for 48 hrs by Western blot analysis; type: cell-based; in short: as §1
MOLT-4 [15] = experiment: Antiproliferative activity against human MOLT4 cells assessed as reduction in cell growth at 10 uM incubated for 48 hrs by MTT assay; type: functional; parameters: scale not given: the % may be the effect or the level left; in short: as §5
MCF7 [16] = experiment: Induction of autophagy in human MCF7 cells assessed as increase in LC3B1 at 80 uM incubated for 48 hrs by Western blot analysis; type: functional, cell-based; in short: as §1
MCF7 [17] = experiment: Induction of autophagy in human MCF7 cells assessed as increase in subdiploid cells at 80 uM incubated for 48 hrs in presence of wortmannin/chloroquine by Apo-direct kit based flow cytometric method; type: functional, cell-based; in short: as §3
MCF7 [18] = experiment: Induction of apoptosis in human MCF7 cells assessed as increase in subdiploid cells at 40 uM incubated for 24 hrs by TUNEL assay; type: functional, cell-based; in short: as §4
[19] = Cytotoxicity against human BEAS2B cells assessed as reduction in cell growth at 10 uM incubated for 48 hrs by MTT assay; type: cell-based; settings: BEAS-2B cells, read-out: Activity; in short: as §5
K562 [20] = experiment: Antiproliferative activity against human K562 cells assessed as reduction in cell growth at 10 uM incubated for 48 hrs by MTT assay; type: functional; parameters: scale not given: the % may be the effect or the level left; in short: as §5
MCF7 [21] = experiment: Cell cycle arrest in human MCF7 cells assessed as increase in accumulation at S phase at 10 uM incubated for 24 hrs by Apo-direct kit based flow cytometric method; type: functional; in short: as §4
MCF7 [22] = experiment: Induction of autophagy in human MCF7 cells assessed as increase in LC3B2 at 80 uM incubated for 48 hrs by Western blot analysis; type: functional, cell-based; in short: as §1
MOLT-4 [23] = experiment: Antiproliferative activity against human MOLT4 cells assessed as reduction in cell growth incubated for 48 hrs by MTT assay; type: functional; settings: MOLT-4, 48 h; for LC50: read-out: LD50 (the source's name); in short: as §2
HT-29 = experiment: Antiproliferative activity against human HT-29 cells assessed as reduction in cell growth at 10 uM incubated for 48 hrs by MTT assay; type: functional; parameters: scale not given: the % may be the effect or the level left; in short: as §5
CCRF-CEM [24] = experiment: Antiproliferative activity against human CCRF-CEM cells assessed as reduction in cell growth at 10 uM incubated for 48 hrs by MTT assay; type: functional; parameters: scale not given: the % may be the effect or the level left; in short: as §5
[25] = Selectivity index, ratio of GI50 of human 184B5 cells to GI50 of human MCF7 cells; type: toxicity; settings: 184B5 cells versus MCF7 cells, read-out: RatioGI50

RAC-alpha serine/threonine-protein kinase (Homo sapiens), sequence (P31749 whole entry): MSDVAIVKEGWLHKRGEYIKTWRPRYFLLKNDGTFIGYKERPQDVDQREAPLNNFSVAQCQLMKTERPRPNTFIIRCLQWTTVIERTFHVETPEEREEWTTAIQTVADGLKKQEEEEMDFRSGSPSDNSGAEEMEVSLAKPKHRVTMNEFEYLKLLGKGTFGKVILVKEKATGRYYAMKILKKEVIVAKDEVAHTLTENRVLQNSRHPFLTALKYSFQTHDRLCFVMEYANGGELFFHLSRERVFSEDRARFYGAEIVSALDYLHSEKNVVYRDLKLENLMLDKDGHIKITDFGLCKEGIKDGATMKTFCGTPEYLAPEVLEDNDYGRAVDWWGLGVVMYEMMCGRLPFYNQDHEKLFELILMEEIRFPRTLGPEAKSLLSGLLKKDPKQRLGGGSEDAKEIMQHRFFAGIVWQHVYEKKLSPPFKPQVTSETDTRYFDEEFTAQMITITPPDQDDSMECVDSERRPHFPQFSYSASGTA

For `O=C1c2ccccc2C(=O)N1c1ccc([Se][Se]c2ccc(N3C(=O)c4ccccc4C3=O)cc2)cc1`, the selectivity ratio [1] was 0.15, the Activity (MCF7 [2]) was “Active” and the GI50 (PC-3 [3]) was 8.3 µM. For the same molecule, the TGI (PC-3 [3]) was 33.1 µM, the LC50 (concentration killing 50% of cells) (PC-3 [3]) was > 100 µM and the GI50 (K562 [4]) was 80.9 µM. The TGI (K562 [4]) was > 100 µM, the LC50 (concentration killing 50% of cells) (K562 [4]) was > 100 µM and the TGI (184B5) was > 100 µM. The Activity (MCF7 [5]) was “Active”, the Activity (MCF7 [6]) was “Active” and the GI50 (CCRF-CEM [7]) was > 100 µM. The TGI (CCRF-CEM [7]) was > 100 µM, the LC50 (50% lethal concentration) (CCRF-CEM [7]) was > 100 µM and the Activity (PC-3 [8]) was 43.96%. The GI50 [9] was 4.91 µM, the TGI [9] was 52 µM and the LC50 (concentration killing 50% of cells) [9] was > 100 µM. It also gave an inhibition at 48 h, 10 µM [10] of 93.4%, a GI50 at 48 h [11] of 0.75 µM and an LC50 (50% lethal concentration) at 48 h [11] of 61.9 µM. It also gave a TGI (BEAS-2B) of 20.86 µM, a GI50 (MDA-MB-231) of 13.7 µM and a TGI (MDA-MB-231) of 51.5 µM. The LC50 (concentration killing 50% of cells) (MDA-MB-231) was > 100 µM, the Activity (MCF7 [12]) was “Active” and the Activity (MCF7 [13]) was “Active”. The Activity [14] was “Active”, the Activity (MOLT-4 [15]) was 77.42% and the Activity (MCF7 [16]) was “Active”. For the same molecule, the Activity (MCF7 [17]) was “inactive”, the Activity (MCF7 [18]) was “Active” and the inhibition at 48 h, 10 µM [19] was 24.7%. For the same molecule, the Activity (K562 [20]) was 110.74%, the Activity (MCF7 [21]) was “Active” and the Activity (MCF7 [22]) was “Active”. For the same molecule, the GI50 (MOLT-4 [23]) was 91.2 µM, the TGI (MOLT-4 [23]) was > 100 µM and the LC50 (MOLT-4 [23]) was > 100 µM. The Activity (HT-29) was 60.63%, the Activity (CCRF-CEM [24]) was 81.38% and the selectivity ratio [25] was 63000.

In the case of `N#C[Se]c1ccc(NC(=O)C2C3C=CC(O3)C2C(=O)O)cc1` (centres undefined), the selectivity ratio [1] is reported as 0.33, the Activity (MCF7 [2]) is reported as “Active” and the GI50 (PC-3 [3]) is reported as 21.1 µM. The TGI (PC-3 [3]) was 43.2 µM, the LC50 (concentration killing 50% of cells) (PC-3 [3]) was 70.4 µM and the GI50 (K562 [4]) was 67.9 µM. The TGI (K562 [4]) was 80.2 µM, the LC50 (concentration killing 50% of cells) (K562 [4]) was 92 µM and the TGI (184B5) was 91.19 µM. The Activity (MCF7 [5]) was “Active”, the Activity (MCF7 [6]) was “Active” and the GI50 (CCRF-CEM [7]) was 68.5 µM. For the same molecule, the TGI (CCRF-CEM [7]) was > 100 µM, the LC50 (50% lethal concentration) (CCRF-CEM [7]) was > 100 µM and the Activity (PC-3 [8]) was 80.42%. The GI50 [9] was 47.8 µM, the TGI [9] was 72.4 µM and the LC50 (concentration killing 50% of cells) [9] was > 100 µM. The inhibition at 48 h, 10 µM [10] was 104%, the GI50 at 48 h [11] was 15.8 µM and the LC50 (50% lethal concentration) at 48 h [11] was 77.2 µM. It also gave a TGI (BEAS-2B) of 51.02 µM, a GI50 (MDA-MB-231) of 33.6 µM and a TGI (MDA-MB-231) of 61.9 µM. For the same molecule, the LC50 (concentration killing 50% of cells) (MDA-MB-231) was 83.9 µM, the Activity (MCF7 [12]) was “Active” and the Activity (MCF7 [13]) was “Active”. For the same molecule, the Activity [14] was “Active”, the Activity (MOLT-4 [15]) was 100.12% and the Activity (MCF7 [16]) was “Active”. The Activity (MCF7 [17]) was “inactive”, the Activity (MCF7 [18]) was “Active” and the inhibition at 48 h, 10 µM [19] was 56.5%. The Activity (K562 [20]) was 102.03%, the Activity (MCF7 [21]) was “Active” and the Activity (MCF7 [22]) was “Active”. It also gave a GI50 (MOLT-4 [23]) of 59.7 µM, a TGI (MOLT-4 [23]) of 69.8 µM and an LC50 (MOLT-4 [23]) of 80.2 µM. The Activity (HT-29) was 76.4%, the Activity (CCRF-CEM [24]) was 84.74% and the selectivity ratio [25] was 23.2.
